Screens deposited in PubChem by The Scripps Research Institute Molecular Screening Center.
A selection: hits, their analogues and other compounds. The true share with any hit is near 2.3%.
OXTR potentiate – human OXTR potentiators, primary screen, fluorescence, CHO-OTR cells, Fluo-8 calcium; Oxytocin receptor (Homo sapiens), P30559; Fluo-8 calcium fluorescence, potentiator mode; 0% = oxytocin EC15, 100% = EC100; activation, % at 3 µM; 320,000 tested, 0.061% active;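 active = activation above that plate's cutoff, the mean activation of tested compounds plus 3 SD, cut at about 6.6% in these data, passing the limit was not always enough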
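Dosing: Single dose, 3.0 µM nominal final compound concentration | Material: Human OTR in CHO cells | Technique: Kinetic Fluo-8 calcium fluorescence | Benchmarks: EC15 oxytocin alone as 0%, 75 nM oxytocin as 100% | Probe or stimulus: Oxytocin at about EC15, sub-maximal agonist stimulus | Incubation: Compound 6 min at room temperature before oxytocin, 100 s read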
OXTR agonist – human OXTR agonists, primary screen, fluorescence, CHO-OTR cells, Fluo-8 calcium; activation, % at 3 µM; AID 2435, 2010; 320,000 tested, 0.32% active; Fluo-8 calcium fluorescence; normalized: DMSO 0%, oxytocin 100%;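 active = activation above the mean of all tested compounds plus 3 SD, cutoff set per screening run, cut at about 20% in these data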;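 also: peak over basal fluorescence ratio from a 100 s FLIPR kinetic read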
TAAR1 antag – human TAAR1 antagonists, primary screen, Fluo-8 calcium fluorescence, CHO RD-HGA16 cells; inhibition, % at 3 µM; antagonist; AID 624466, 2012; 360,000 tested, 1.5% active; Trace amine-associated receptor 1 (Homo sapiens), Q96RJ0;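 active = inhibition above a per-plate cutoff, the mean inhibition of test compounds on that plate plus 3 SD, cut at about 49% in these data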
Target sequence (Q96RJ0 whole entry, looked up): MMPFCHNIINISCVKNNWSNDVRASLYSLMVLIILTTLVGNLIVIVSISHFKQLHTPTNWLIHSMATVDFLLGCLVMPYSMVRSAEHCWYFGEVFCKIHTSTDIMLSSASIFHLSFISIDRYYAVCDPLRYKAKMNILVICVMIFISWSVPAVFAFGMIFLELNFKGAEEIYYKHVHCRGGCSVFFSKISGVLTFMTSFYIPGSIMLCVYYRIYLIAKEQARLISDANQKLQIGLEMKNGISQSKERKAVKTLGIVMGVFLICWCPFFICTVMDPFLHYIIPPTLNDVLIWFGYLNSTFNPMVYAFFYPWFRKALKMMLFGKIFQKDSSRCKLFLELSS
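Material: RD-HGA16 CHO cells with stable hTAAR1 and Gα16; Dosing: single nominal final test compound concentration of 3 µM; Schedule: seeding 17-24 h prior, 75-min 37 °C, 30-min RT dye loading; Detection: kinetic Fluo-8 calcium fluorescence measurement; Measure: % inhibition from peak post-agonist over basal fluorescence ratio; Benchmarks: vehicle and agonist controls.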
TAAR1 ag – human TAAR1 agonists, primary screen, Fluo-8 calcium fluorescence, CHO RD-HGA16 cells; Trace amine-associated receptor 1 (Homo sapiens), Q96RJ0; vehicle wells 0%, saturating PEA agonist 100%; activation, % at 3 µM; 360,000 tested, 0.99% active; AID 624467, 2012;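 active = activation above the mean activation of all test compounds in the run plus 3 SD, cut at about 38% in these data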
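Test system: RD-HGA16 (CHO) cells co-expressing Gα16 and hTAAR1 / Benchmarks: DMSO vehicle as 0%, PEA at EC100 as 100% / Repeats: no replicates (n 1) / Measure: % activation from peak over basal fluorescence ratio, DMSO-to-PEA scaled / Timing: 17-24 h plating, Fluo-8 75 min 37 °C, 30 min RT / Technique: kinetic Fluo-8 calcium fluorescence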
V1aR counter – agonists of human V1a receptor, primary screen, counter-screen for OXTR agonist project, fluorescence, CHO-V1R cells; Fluo-8 calcium fluorescence, agonist mode; 0% DMSO, 100% 3 nM vasopressin; 320,000 tested, 0.25% active; Vasopressin V1a receptor (Homo sapiens), P37288; activation, % at 3 µM;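 active = activation above the mean activation of all tested compounds plus 3 SD, per screening run, cut at about 20% in these data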;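 also: signal is peak over basal fluorescence ratio across a 100 second FLIPR read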
Target sequence (P37288 whole entry, looked up): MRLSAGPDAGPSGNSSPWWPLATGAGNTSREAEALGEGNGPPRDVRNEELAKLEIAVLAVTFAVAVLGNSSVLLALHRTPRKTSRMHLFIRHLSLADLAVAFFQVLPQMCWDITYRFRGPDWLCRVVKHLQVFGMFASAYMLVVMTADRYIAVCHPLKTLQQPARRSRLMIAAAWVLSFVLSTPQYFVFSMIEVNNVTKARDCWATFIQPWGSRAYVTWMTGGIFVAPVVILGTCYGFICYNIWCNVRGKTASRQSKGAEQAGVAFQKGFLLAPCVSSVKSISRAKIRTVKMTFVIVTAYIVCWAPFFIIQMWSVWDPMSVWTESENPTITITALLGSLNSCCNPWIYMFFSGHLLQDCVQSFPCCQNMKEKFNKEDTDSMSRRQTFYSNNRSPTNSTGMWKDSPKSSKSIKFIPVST
OXTR agonist cf – human OXTR agonists, confirmation, fluorescence, CHO-OTR cells, triplicate. AID 434963, 2010. Fluo-8 calcium fluorescence, agonist. 390 tested, 20% active. activation, % at 3 µM. shares compounds with OXTR agonist;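 active = mean activation above about 20% derived from the earlier single-dose screen, limit read from the data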;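 also: peak over minimum fluorescence ratio per well during a 100 second FLIPR read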
V1R ag counter 3x – V1a receptor agonists, calcium signal, counter-screen for OXTR agonist project, triplicate, fluorescence, CHO-V1R cells; Fluo-8 calcium fluorescence; AID 434991, 2010; activation, % at 3 µM; 390 tested, 10% active; shares compounds with OXTR agonist;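 active = mean activation over triplicate exceeds the hit threshold set in the earlier primary screen, cut at about 20% in these data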;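 also: peak over basal fluorescence ratio within a 100 second read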
OXTR pot confirm – human OXTR potentiators, confirmation, fluorescence, CHO-OTR cells, triplicate; shares compounds with OXTR potentiate; Fluo-8 calcium fluorescence, potentiation; scaled from low-dose to maximal oxytocin; activation, % at 3 µM; 180 tested, under 10 active;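 active = mean percent activation over triplicates above a cutoff set from solvent-only control plates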;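 also: compounds tested in the presence of an EC15 dose of oxytocin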
TAAR1 ag confirm – human TAAR1 agonists, retest of hits, confirmation, Fluo-8 calcium fluorescence, CHO RD-HGA16 cells; 2,400 tested, 82% active; AID 651783, 2012; shares compounds with TAAR1 ag; scaled: DMSO 0%, maximal phenethylamine 100%; activation, % at 3 µM;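 active = activation above a cutoff set at the run's mean compound activation plus 3 SD, cut at about 39% in these data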
Ga16 ag counter – nonselective calcium mobilization agonists, CHO-Ga16 cells, counter-screen for hTAAR1 agonist project, cell-based, fluorescence, CHO-Ga16 parental line | Fluo-8 calcium fluorescence; normalized to maximal ATP response, DMSO zero | AID 651787, 2012 | activation, % at 3 µM | shares compounds with TAAR1 ag | 2,400 tested, 50% active;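 active = activation above the run cutoff, the mean activation over all tested wells plus 3 SD, cut at about 12% in these data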
TAAR1 desens – TAAR1 desensitization by agonist hits, confirmation, counter-screen for TAAR1 agonist project, cell-based, fluorescence, tachyphylaxis; shares compounds with TAAR1 ag; CHO RD-HGA16 hTAAR1, Fluo-8 calcium, beta-PEA response inhibition; inhibition, % at 3 µM; 2,400 tested, 46% active;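 active = inhibition above the run cutoff, the mean inhibition of all test compounds plus 3 SD, cut at about 49% in these data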;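 also: beta-PEA stimulus applied at its EC80; loss of beta-PEA calcium signal after compound pretreatment read as receptor desensitization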
Ga16 antag count – inhibition of ATP-evoked calcium response in CHO-Ga16 cells, counter-screen for TAAR1 agonist project, cell-based, fluorescence; inhibition, % at 3 µM; AID 651952, 2012; CHO-Ga16 ATP-induced calcium, Fluo-8 fluorescence; shares compounds with TAAR1 ag; 2,400 tested, 39% active;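 active = inhibition above the plate's mean compound inhibition plus 3 SD, computed per plate, cut at about 22% in these data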
Each line names hits and unclear results; the compound was inactive in the other large screens (follow-up assays come after a bar, where shown).

CCc1ccc(NC(=O)Cc2ccc(NC3=NC4CS(=O)(=O)CC4S3)cc2)cc1 (centres undefined)	OXTR potentiate 8.3 | OXTR pot confirm inactive
CCCOc1ccc(-c2c(C(=O)N/N=C/c3ccc(C)cc3)nnn2-c2nonc2N)cc1	OXTR potentiate 22.2 | OXTR pot confirm inactive
COC(=O)c1ccc2nc(-c3ccc(Cl)cc3)c(Cc3ccccc3)n2c1	none (no result: OXTR potentiate, OXTR agonist, V1aR counter)
CCOc1ccccc1NC(=O)c1cccc(NC(=O)CC(c2ccccc2)c2ccccc2)c1	OXTR potentiate 26.4 | OXTR pot confirm 9.7
Cc1ccc(S(=O)(=O)N/N=C\c2cn(CC(N)=O)c3ccccc23)cc1C	none
COc1ccc(NC(=O)CN(C)C(=O)CCNC(=O)Nc2ccccc2)cc1	none (no result: OXTR potentiate, OXTR agonist, V1aR counter)
Cc1nnc(NC(=O)c2cc(-c3ccncc3)nc3c(C)cccc23)s1	OXTR potentiate 14.8 | OXTR pot confirm inactive
O=c1oc2cc(O)ccc2cc1-c1nc2c(s1)CCc1ccccc1-2	OXTR agonist 25.6, TAAR1 ag 59.2 | OXTR agonist cf 159.7 | V1R ag counter 3x 180.6 | TAAR1 ag confirm 176.1 | Ga16 ag counter 164.4 | TAAR1 desens 84.2 | Ga16 antag count 84.1
COc1cccc(NC(=O)N2CCC(NC(=O)C(Cc3ccccc3F)NC(C)=O)CC2)c1 (centres undefined)	none
CC(C)c1ccc(NC(=O)C(c2ccccc2)N(Cc2ccco2)C(=O)CC2NC(=O)NC2=O)cc1 (centres undefined)	none
CC1(c2ccc(OC(F)F)cc2)NC(=O)N(CC(=O)Nc2ccc(F)cc2)C1=O (centres undefined)	OXTR agonist 27.4, TAAR1 ag 77.5 | OXTR agonist cf inactive | V1R ag counter 3x inactive | TAAR1 ag confirm 106.7 | Ga16 ag counter 46.6 | TAAR1 desens 78.5 | Ga16 antag count 46.0
CCOC(=O)c1ccc(S(=O)(=O)N2CCNCC2)cc1	OXTR potentiate 12.9 | OXTR pot confirm inactive
CC(C)(C)CN1CCNC(=O)C1CC(=O)NCCc1ccccc1C(F)(F)F (centres undefined)	none
Nc1nc(N)c2cc(Sc3ccc4ccccc4c3)ccc2n1	OXTR agonist 27.3, TAAR1 ag 63.4 | OXTR agonist cf inactive | V1R ag counter 3x inactive | TAAR1 ag confirm 82.0 | Ga16 ag counter 44.5 | TAAR1 desens 57.3 | Ga16 antag count 46.0
COc1ccc(NC(=O)C[C@H]2C(=O)N(CCc3ccccc3)C[C@@H]2c2ccc(OC)cc2)cc1	none (no result: OXTR potentiate, OXTR agonist, V1aR counter)
COc1cccc(Nc2nc(C(N)C(C)C)cs2)n1 (centres undefined)	none (no result: OXTR potentiate, OXTR agonist, V1aR counter)
O=C(COC(=O)c1ccccc1O)NCCc1c[nH]c2ccccc12	none
O=C(CCc1ccccc1)NC1(Cc2ccccc2)CCN(CCc2cccs2)C1=O (centres undefined)	none
CC1(c2ccc(OC(F)F)cc2)NC(=O)N(CC(=O)Nc2ccc(Cl)cc2F)C1=O (centres undefined)	OXTR agonist 34.5, TAAR1 antag 55.0, TAAR1 ag 95.6 | OXTR agonist cf 24.4 | V1R ag counter 3x 22.1 | TAAR1 ag confirm 91.0 | Ga16 ag counter 46.8 | TAAR1 desens 53.4 | Ga16 antag count 43.2
COc1ccc(C2CC(=O)C(c3cccc(OC)c3)=CN2Cc2ccccc2)cc1 (centres undefined)	none (no result: OXTR potentiate, OXTR agonist, V1aR counter)
CN(C)CCCOc1ccc(C(C)(C)c2ccccc2)cc1	OXTR agonist 19.8, TAAR1 ag 74.7 | OXTR agonist cf inactive | V1R ag counter 3x inactive | TAAR1 ag confirm 45.0 | Ga16 ag counter inactive | TAAR1 desens inactive | Ga16 antag count inactive
N#C/C(=C\c1ccc(O)cc1)C(=O)NCc1cccc(Cl)c1	OXTR agonist 20.3, TAAR1 ag 63.0 | OXTR agonist cf inactive | V1R ag counter 3x inactive | TAAR1 ag confirm 74.8 | Ga16 ag counter 36.7 | TAAR1 desens inactive | Ga16 antag count 26.1
O=C(NCCCl)c1ccc(OCc2ccccc2)cc1Cl	OXTR agonist 22.0, TAAR1 ag 48.0 | OXTR agonist cf inactive | V1R ag counter 3x inactive | TAAR1 ag confirm 68.5 | Ga16 ag counter 17.2 | TAAR1 desens 55.8 | Ga16 antag count inactive
c1ccc(Oc2ccc3ccccc3n2)cc1	none
CCCCOc1ccc(CSCCN)cc1Cl	OXTR agonist 21.3, TAAR1 ag 76.8 | OXTR agonist cf inactive | V1R ag counter 3x inactive | TAAR1 ag confirm 64.0 | Ga16 ag counter inactive | TAAR1 desens inactive | Ga16 antag count inactive
Cc1ccc(NC(=O)CCS(=O)(=O)c2ccccc2)cc1S(=O)(=O)N1CCOCC1	OXTR potentiate 11.4 | OXTR pot confirm inactive
O=C(N[C@@H](Cc1cccnc1)C(=O)N1CCC[C@H]1C(=O)NCCc1ccccc1Cl)c1ccco1	none (no result: OXTR potentiate, OXTR agonist, V1aR counter)
COc1cc(/C=C2/S/C(=N/S(=O)(=O)Cc3ccccc3)NC2=O)c([N+](=O)[O-])cc1OC	OXTR potentiate 13.1 | OXTR pot confirm inactive
COc1cccc(C(=O)Nc2ccc(NC(=O)Cc3ccccc3)cc2)c1	OXTR agonist 23.9, TAAR1 ag 81.8 | OXTR agonist cf inactive | V1R ag counter 3x inactive | TAAR1 ag confirm 102.5 | Ga16 ag counter 23.3 | TAAR1 desens 67.3 | Ga16 antag count inactive
CC(C)(C)OC(=O)CC(S(=O)(=O)c1ccccc1)S(=O)(=O)c1ccccc1	none (no result: OXTR potentiate, OXTR agonist, V1aR counter)
O=C(COC(=O)/C=C/c1ccc(F)cc1)NC(=O)NCc1ccccc1	none (no result: OXTR potentiate, OXTR agonist, V1aR counter)
